Results from ChEMBL document CHEMBL1144523, “Synthetic cryptolepine inhibits DNA binding of NF-kappaB” (Bioorg Med Chem, 2007).
Counter-ions that a name gives are not always drawn. The source made the active and inactive calls. No cut-off for these calls is given here.

Tests used:
RAW [1] = experiment: Inhibition of DNA binding of NF-kappaB in LPS-stimulated mouse RAW 264.7 cells administered at 5 uM […] by EMSA; assay type: cell-based
Summary of the method: (§1)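 RAW 264.7 cells were pretreated with compound for 30 min, then stimulated with LPS (100 ng/ml in methods) for 60 min. Nuclear extracts were made by hypotonic HEPES swelling with NP-40, then hypertonic 0.4 M NaCl extraction. Equal nuclear protein was incubated with labelled NF-κB probe for 30 min at room temperature, resolved on a 4.5% native gel and imaged by phosphorimager.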

[2] = molecular target: Transcription factor p65 (Mus musculus) (UniProt Q04207); experiment: Inhibition of […]/NFkappaB nuclear translocation in LPS-stimulated mouse RAW 264.7 cells administered at 10 uM for 30 mins after LPS challenge; assay type: cell-based
Sequence of Transcription factor p65 (Mus musculus) (Q04207 whole entry): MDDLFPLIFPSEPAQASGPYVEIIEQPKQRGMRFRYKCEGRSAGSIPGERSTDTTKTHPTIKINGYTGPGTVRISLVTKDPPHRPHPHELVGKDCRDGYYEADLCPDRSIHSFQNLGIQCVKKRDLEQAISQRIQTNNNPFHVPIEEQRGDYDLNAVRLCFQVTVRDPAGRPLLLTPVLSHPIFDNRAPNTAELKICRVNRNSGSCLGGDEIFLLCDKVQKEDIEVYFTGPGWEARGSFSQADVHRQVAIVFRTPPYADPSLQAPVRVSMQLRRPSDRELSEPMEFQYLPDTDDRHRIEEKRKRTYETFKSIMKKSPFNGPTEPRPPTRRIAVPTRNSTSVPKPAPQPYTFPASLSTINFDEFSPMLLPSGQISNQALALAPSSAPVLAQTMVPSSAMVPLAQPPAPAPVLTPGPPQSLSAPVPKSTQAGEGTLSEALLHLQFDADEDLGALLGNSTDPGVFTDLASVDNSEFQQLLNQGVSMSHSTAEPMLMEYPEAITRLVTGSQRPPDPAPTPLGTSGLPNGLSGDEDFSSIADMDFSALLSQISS
Summary of the method: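 RAW 264.7 cells were grown on gelatine-coated coverslips and preincubated with 10 µM compound for 30 min, then given LPS for 30 min. Cells were fixed in 2% formalin, permeabilized with 0.2% Triton X-100 and blocked in 5% BSA. They were stained with anti-p65 (1:50, 2 h, room temperature) plus FITC secondary (1 h) and imaged by confocal microscopy at 488 nm excitation.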

HEK293 = experiment: Inhibition of NF-kappaB-mediated gene transcription in HEK293 cells by luciferase reporter gene assay; assay type: cell-based; settings: Homo sapiens
Summary of the method: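 HEK293 cells were transfected with pNF-κB-luc by Ca²⁺-phosphate, reseeded at 15,000 cells/well and grown for 16 h. They were pretreated with compound for 30 min, then stimulated with TNF-α 1 ng/ml for 6 h. Lysates were assayed for luciferase by luminometer. Data are means ± SD of at least four experiments in triplicate, ANOVA/Dunnett.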

RAW [3] = experiment: Effect on IkappaB phosphorylation in LPS-stimulated mouse RAW 264.7 cells […]; assay type: cell-based
RAW [4] = experiment: Effect on IkappaB degradation in LPS-stimulated mouse RAW 264.7 cells administered at 10 uM for 30 mins […]; assay type: functional, cell-based
Summary of the method: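 RAW 264.7 cells were pretreated with 10 µM compound for 30 min, then stimulated with LPS for the indicated times. Cells were lysed in SDS buffer, run on 10–12% gels and blotted to PVDF. Blots were probed for phospho-IκB, IκB after stripping, and tubulin, with ECL detection. Densitometric p-IκB/IκB ratios are given as fold of unstimulated control; three independent experiments, means ± SD.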

RAW [5] = experiment: Inhibition of DNA binding of NF-kappaB in LPS-stimulated mouse RAW 264.7 cells administered at 10 uM […] by EMSA; assay type: cell-based; summary of the method: as §1
RAW [6] = experiment: Inhibition of DNA binding of NF-kappaB isolated from LPS-stimulated mouse RAW 264.7 cells administered at 250 uM after 30 mins by EMSA; assay type: cell-free
Summary of the method: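 Nuclei from LPS-stimulated RAW 264.7 macrophages served as the source of active NF-κB. Equal amounts of nuclear protein were incubated with compound for 30 min, with or without 2 mM DTT. Radiolabelled NF-κB consensus probe was then added for 30 min at room temperature. Complexes were resolved on a 4.5% native gel and imaged by phosphorimager.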

RAW [7] = experiment: Inhibition of LPS-stimulated nitric oxide production in mouse RAW 264.7 cells at 5 uM after 20 hrs relative to control; assay type: functional
Summary of the method: (§2)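 RAW 264.7 cells were seeded in 96-well plates and cultured for 2 days. Compound was added, then LPS immediately after, for 20 h. Nitrite in the supernatant was measured by Griess reaction (sulfanilamide plus N-(1-naphthyl)ethylenediamine) at 550 nm against a 620 nm reference, quantified from a sodium nitrite standard curve. Runs were in triplicate; data are means ± SD of six independent experiments, ANOVA/Dunnett.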

RAW [8] = experiment: Inhibition of LPS-stimulated nitric oxide production in mouse RAW 264.7 cells at 10 uM after 20 hrs relative to control; assay type: functional; summary of the method: as §2
[9] = Cytotoxicity against mouse RAW 264.7 cells; assay type: cell-based
Summary of the method: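 RAW 264.7 cells (DMEM, 10% heat-inactivated FBS, passages 5–20) were first run through the 20 h LPS nitrite assay. Attached cells were then stained with 0.5% Crystal Violet in 20% methanol. Bound dye was dissolved in 50% 1 M sodium citrate/50% ethanol and absorbance read at 540 nm.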

C=C1C(=O)O[C@@H]2C3O[C@]3(C)CC/C=C(\C)CC[C@@H]12 (some centres not stated)
Activity (RAW [1]): Active | Activity [2]: Active

C[n+]1c2ccccc2cc2[n-]c3ccccc3c21
Activity (HEK293): Dose-dependent effect | Activity (RAW [3]): inactive | Activity (RAW [4]): inactive | Activity (RAW [1]): Active | Activity [2]: inactive | Activity (RAW [5]): Active | Activity (RAW [6]): Active

C[n+]1c2ccccc2cc2[n-]c3ccccc3c21 [CRYPTOLEPINE HYDROCHLORIDE]
inhibition at 5 µM (RAW [7]): 30% | inhibition at 10 µM (RAW [8]): 50%

C[n+]1c2ccccc2cc2[n-]c3ccccc3c21 [CRYPTOLEPINE]
Activity [9]: Active
